Laboratory results reported in PubChem BioAssay AID434971 (Sanford-Burnham Center for Chemical Genomics, 2010).
The campaign covered roughly 11,000 compounds. About 510 (4.6%) were called active. Many of the other results were omitted from the sample, so actives are more common in it than they were. Unmarked numbers belong to inactive results.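 The calls were made as follows: active = inhibition of at least 40% at 10 µM in either of the two replicates; inactive = the rest.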

system: intestinal alkaline phosphatase [Mus musculus]; assay: inhibitors of mouse IAP, confirmation, biochemical, luminescence, single concentration (AID 434971); conditions: purified mouse IAP, CDP-Star luminescence, 30 min; at 10 µM; stronger effect = higher value;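 also: plate controls were DMSO wells with enzyme for no effect and buffer wells lacking enzyme for full effect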
How it was run: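 assay system = mouse IAP enzyme | measured by = luminescence from CDP-Star dephosphorylation | reagent = CDP-Star as the luminogenic phosphatase substrate | incubation = 30 min enzyme-substrate-compound incubation at room temperature | dosing = compound in DMSO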

| Structure (SMILES) | inhibition |
| --- | --- |
| Cc1cc(C)cc(NC(=S)NC2CC3CCCC(C2)N3Cc2cccs2)c1 (centres undefined) | -150% |
| O=C1NC(=O)N(Cc2ccco2)C(=O)/C1=C\c1ccc(-c2ccc(F)cc2)o1 | 83.5% (active) |
| COc1ccc(N2C(=O)/C(=C/c3ccco3)C(=O)NC2=S)cc1 | 43.2% (active) |
| O=C1NC(=O)N(Cc2ccco2)C(=O)/C1=C\c1cccn1CCOc1ccccc1 | 50.6% (active) |
